This note sets out measurements from ChEMBL document CHEMBL3734668, “Evaluation of small molecule SecA inhibitors against methicillin-resistant Staphylococcus aureus” (Bioorg Med Chem, 2015).

As usually defined, the MIC is the lowest concentration that inhibits growth of the organism. What is called pIC50 is the negative decadic logarithm of the IC50, by convention in mol/L.

pIC50: −log10 of the molar value. ≈ marks a conversion by molar mass, not a printed value. Calls of active or inactive are those of the source. The rule behind the calls is not given here.

Assay [1] has as its system Staphylococcus aureus. Nature of the assay: Bactericidal activity against Methicillin resistant Staphylococcus aureus Mu50 assessed as CFU reduction for 1 hr. It is filed as functional, organism-based. The gist of the method:
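Log-phase Mu50 cultures (OD600 ≈ 0.5) mixed with a range of inhibitor concentrations, shaken 1,000 rpm at 37 °C for 1 hr under normal room light. Cultures then serially diluted in LB, plated on LB agar and incubated overnight at 37 °C. Activity expressed as reduction in CFU relative to untreated control containing matching DMSO.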

Assay [2] relates to Staphylococcus aureus. Put plainly: Bacteriostatic activity against wild type Staphylococcus aureus 8325-4. It is filed as functional. The gist of the method:
(§1)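 Broth microdilution MIC per CLSI guidance in LB, 37 °C, shaking 250 rpm, 24 hr; run in triplicate in three separate experiments. MIC taken as lowest inhibitor concentration with no growth. Compounds from DMSO stocks; untreated controls carry equal DMSO.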

The subject of assay [3] is Staphylococcus aureus. Put plainly: Reduction in extracellular protein in Staphylococcus aureus Mu50 supernatant at 10 uM measured within 15 hrs. It is filed as functional, organism-based. In outline:
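Mu50 grown in LB at 37 °C; inhibitor added at mid-log phase (OD600 ≈ 2.6). Culture sampled at various times, supernatant separated by centrifugation and passed through 0.45 μm filter. Secreted α-hemolysin, TSST-1 and enterotoxin B detected by Western blot with specific antibodies.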

The test system of assay [4] is Staphylococcus aureus. Nature of the assay: Potency index, ratio of MIC for vancomysin to MIC for test compound against Methicillin resistant Staphylococcus aureus. It is filed as functional.
Assay [5] concerns the target T1, Protein translocase subunit SecA 2 (Staphylococcus aureus (strain NCTC 8325), UniProt Q2FUW6).
T1 sequence (Q2FUW6 whole entry): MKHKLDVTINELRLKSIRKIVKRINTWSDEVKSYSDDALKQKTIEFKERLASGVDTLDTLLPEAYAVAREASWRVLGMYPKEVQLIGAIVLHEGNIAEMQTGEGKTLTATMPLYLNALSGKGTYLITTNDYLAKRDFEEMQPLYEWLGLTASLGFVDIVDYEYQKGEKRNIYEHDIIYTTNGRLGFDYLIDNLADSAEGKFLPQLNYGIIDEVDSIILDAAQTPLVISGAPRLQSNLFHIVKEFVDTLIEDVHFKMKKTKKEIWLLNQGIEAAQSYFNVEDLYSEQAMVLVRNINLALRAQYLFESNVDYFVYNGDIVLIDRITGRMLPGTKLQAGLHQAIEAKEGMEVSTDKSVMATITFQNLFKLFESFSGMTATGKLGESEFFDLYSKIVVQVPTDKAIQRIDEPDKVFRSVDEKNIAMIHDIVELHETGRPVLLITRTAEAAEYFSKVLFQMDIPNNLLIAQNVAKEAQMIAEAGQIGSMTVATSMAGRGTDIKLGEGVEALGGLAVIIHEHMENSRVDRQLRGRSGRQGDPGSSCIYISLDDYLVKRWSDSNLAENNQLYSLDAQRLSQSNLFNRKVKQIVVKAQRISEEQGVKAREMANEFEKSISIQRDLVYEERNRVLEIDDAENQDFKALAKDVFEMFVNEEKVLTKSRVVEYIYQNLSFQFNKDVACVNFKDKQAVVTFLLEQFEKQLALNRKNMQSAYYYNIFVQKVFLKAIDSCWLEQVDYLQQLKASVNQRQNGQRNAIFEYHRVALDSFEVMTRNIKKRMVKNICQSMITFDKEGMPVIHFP
Nature of the assay: Inhibition of Staphylococcus aureus ATCC 35556 SecA2 expressed in Escherichia coli BL21-gammaDE3 assessed as reduction in intrinsic ATPase activity incubated for 3 hrs measured by malachite green colorimetric method.

The target in assay [6] is T2, Protein translocase subunit SecA 1 (Staphylococcus aureus (strain NCTC 8325)) (UniProt O06446).
T2 sequence (whole entry): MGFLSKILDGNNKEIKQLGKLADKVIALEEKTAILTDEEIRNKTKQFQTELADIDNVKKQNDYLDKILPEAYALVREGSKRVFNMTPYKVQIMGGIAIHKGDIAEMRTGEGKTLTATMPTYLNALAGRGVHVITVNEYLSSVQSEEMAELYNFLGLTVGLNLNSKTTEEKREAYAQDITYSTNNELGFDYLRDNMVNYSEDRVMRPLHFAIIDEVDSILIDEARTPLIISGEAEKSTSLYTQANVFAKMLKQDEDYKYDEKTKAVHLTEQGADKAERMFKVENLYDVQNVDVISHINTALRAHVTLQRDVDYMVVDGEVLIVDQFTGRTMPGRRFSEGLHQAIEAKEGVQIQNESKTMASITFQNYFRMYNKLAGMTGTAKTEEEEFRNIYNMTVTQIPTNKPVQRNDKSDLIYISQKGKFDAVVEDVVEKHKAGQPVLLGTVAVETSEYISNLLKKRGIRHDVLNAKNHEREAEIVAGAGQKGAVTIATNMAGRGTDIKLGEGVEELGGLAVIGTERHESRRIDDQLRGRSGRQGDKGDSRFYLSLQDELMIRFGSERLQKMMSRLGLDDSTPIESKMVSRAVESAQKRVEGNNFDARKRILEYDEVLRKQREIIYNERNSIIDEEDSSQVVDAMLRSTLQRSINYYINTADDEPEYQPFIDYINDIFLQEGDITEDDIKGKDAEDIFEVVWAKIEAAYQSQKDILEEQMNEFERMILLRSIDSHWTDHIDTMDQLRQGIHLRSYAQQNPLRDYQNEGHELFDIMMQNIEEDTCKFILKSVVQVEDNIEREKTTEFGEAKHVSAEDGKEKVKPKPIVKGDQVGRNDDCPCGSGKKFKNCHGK
Nature of the assay: Non-competitive inhibition of Staphylococcus aureus ATCC 35556 SecA1 liposomal ATPase activity in Xenopus laevis oocytes incubated for 3 hrs measured by Lineweaver-Burk plot analysis. It is filed as cell-based. In outline: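 SaSecA1-liposome plus proOmpA co-injected into Xenopus oocytes at varying ATP and inhibitor concentrations, incubated 3 hr at 23 °C, ion current recorded 1 min; n = 9-10. Inhibition mode assessed across ATP levels.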

Assay [7] addresses T2, Protein translocase subunit SecA 1 (Staphylococcus aureus (strain NCTC 8325)). Nature of the assay: Inhibition of Staphylococcus aureus SecA1 assessed as reduction in secretion of alpha-hemolysin at 10 uM by Western blot analysis. The gist of the method: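 S. aureus Mu50 grown in LB at 37 °C; inhibitor added at mid-log phase and cultures sampled at several time points. Supernatants separated by centrifugation, filtered 0.45 μm, and probed by Western blot with antibodies to α-hemolysin, TSST-1 or enterotoxin B.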

In assay [8] the test system is Staphylococcus aureus. Put plainly: Bacteriostatic activity against Staphylococcus aureus N315 after 24 hrs. It is filed as functional. To be noted: N315, 24 h. In outline:
as §1

In assay [9] the test system is Staphylococcus aureus. Nature of the assay: Bacteriostatic activity against Staphylococcus aureus Mu3 after 24 hrs. It is filed as functional. To be noted: Mu3, 24 h. The gist of the method: as §1
Assay [10] has as its system Staphylococcus aureus. Put plainly: Potency index, ratio of MIC for kanamycin to MIC for test compound against Methicillin resistant Staphylococcus aureus. It is filed as functional.
The test system of assay [11] is Staphylococcus aureus. Nature of the assay: Potency index, ratio of MIC for rifampicin to MIC for test compound against Methicillin resistant Staphylococcus aureus. It is filed as functional.
In assay [12] the test system is Staphylococcus aureus. Nature of the assay: Potency index, ratio of MIC for polymyxin B to MIC for test compound against Methicillin resistant Staphylococcus aureus. It is filed as functional.
The test system of assay [13] is Staphylococcus aureus. Nature of the assay: Bactericidal activity against Methicillin sensitive Staphylococcus aureus ATCC 6538 assessed as CFU reduction at 30 uM for 1 hr. It is filed as functional. In outline: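 Log-phase LB cultures (OD600 ≈ 0.5) mixed with a range of inhibitor concentrations, shaken at 1,000 rpm, 37 °C, 1 hr, under normal room light. Cultures serially diluted in LB, plated on LB agar, incubated overnight at 37 °C. CFU counted; bactericidal effect taken as CFU reduction versus untreated control.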

Take `CCCCCCC1c2ccc(O)cc2Oc2cc(O)ccc21`: the Activity result in the assay with Staphylococcus aureus [1] was “Dose-dependent effect”; in the assay on Staphylococcus aureus [13], 2 log10CFU/ml. Further, the MIC in the assay with Staphylococcus aureus [2], with Staphylococcus aureus [8] and in the assay on Staphylococcus aureus [9] was 4 µg/mL (≈ 13.4 µM) throughout. Moreover, the result in the assay on Staphylococcus aureus [3] was Active. For the same compound, the Ratio turned out to be 2 in the assay on Staphylococcus aureus [4], 250 with Staphylococcus aureus [10], 250 in the assay on Staphylococcus aureus [11] and 7 with Staphylococcus aureus [12]. Further, in [5], the pIC50 is 4.82. The inhibition entry in assay [6] and in assay [7] was “Active” in each case.
